Consider one compound from ChEMBL document CHEMBL4765486, “Novel Nonsecosteroidal Vitamin D Receptor Modulator Combined with Gemcitabine Enhances Pancreatic Cancer Therapy through Remodeling of the Tumor Microenvironment” (J Med Chem, 2021).

A short description of data set [1]: Toxicity in orthotropic xenograft BALB/c nude mouse model of pancreatic cancer co-inoculated with rat DSL-6A/C1-Luc cells and LTC-14-GFP cells assessed as hypercalcemia at 500 ug/kg, ip administered once every 3 days for 12 days coadministered with gemcitabine at 100 mg/kg and measured after 3 days post last dose. The data set is classed as organism-based. The following applies: in vivo, 0.5 mg/kg, 288 h, dose 500 µg/kg, time 12 day. The essentials: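 Orthotopic DSL-6A/C1-luci/LTC-14-GFP nude mice received gemcitabine 100 mg/kg plus compound 500 μg/kg ip for 12 days. They were sacrificed 3 days after the final dose, and serum was collected for biochemical analysis to assess hypercalcemia.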

Data set [2] relates to LTC-14. As to the kind of experiment: Inhibition of rat LTC-14 cells interaction with DSL-6A/C1 cells in conditioned media assessed as inhibition of POSTN protein expression at 0.5 uM measured after 24 hrs by Western blot analysis. It counts as functional, cell-based. The essentials: (§1)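 LTC-14 cells were treated for 24 h with DSL-6A/C1 conditioned medium plus compound (0.5 μM). Proteins were separated on 10% SDS-PAGE, transferred to PVDF and probed with rabbit anti-PDGF-A or anti-POSTN, with β-actin as loading reference.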

The subject of data set [3] is LTC-14. As to the kind of experiment: Inhibition of rat LTC-14 cells activation assessed as inhibition of Fgf mRNA expression at 0.5 uM treated under conditioned media of DSL-6A/C1 cells for 24 hrs by q-PCR analysis. The data set is classed as functional, cell-based. The gist of the method:
(§2)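 LTC-14 PSCs were exposed for 24 h to conditioned medium from rat DSL-6A/C1 cancer cells containing compound at 0.5 μM. Pdgfa, Pdgfb, Fgf2, Hgf and Periodin mRNA were quantified by RT-qPCR. Three repeats, mean ± SD versus CM alone.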

The test system of data set [4] is LTC-14. Put plainly: Inhibition of rat LTC-14 cells activation assessed as reduction in ECM deposition resulting in doxorubicin accumulation in PSC spheres pretreated with compounds followed by doxorubicin addition by laser confocal microscopy analysis. The data set is classed as functional, cell-based. The gist of the method: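 LTC-14 cells were grown in 3D culture to form PSC spheres and treated with compounds. Fluorescent doxorubicin was then added, and its penetration into the spheres was imaged by laser confocal microscopy. Three repeats, versus untreated control.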

The test system of data set [5] is LTC-14. As to the kind of experiment: Inhibition of rat LTC-14 cells activation assessed as inhibition of PDGFA mRNA expression at 0.5 uM treated under conditioned media of DSL-6A/C1 cells for 24 hrs by q-PCR analysis. It counts as functional, cell-based. The gist of the method:
as §2

Data set [6] has as its system LTC-14. As to the kind of experiment: Inhibition of rat LTC-14 cell activation assessed decrease in TGF-beta1 induced Colla1 mRNA expression at 0.5 uM incubated for 24 hrs by q-PCR analysis. It counts as functional. The essentials: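 Immortalized rat PSC line LTC-14, about 1×10^5 cells per well, was grown 24 h at 37 °C in 5% CO2. Cells then received compound (0.5 μM) plus TGF-β1 for 24 h; TGF-β1 is stated as 0.5 ng/mL in the text and 5 ng/mL in the methods. Col1a1 and Acta2 mRNA were measured by RT-qPCR. Mean ± SD versus TGF-β1 alone.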

Data set [7] relates to LTC-14. Put plainly: Inhibition of rat LTC-14 cells activation assessed as inhibition of PDGFB mRNA expression at 0.5 uM treated under conditioned media of DSL-6A/C1 cells for 24 hrs by q-PCR analysis. It counts as functional, cell-based. The essentials:
as §2

Data set [8] concerns Mus musculus. Put plainly: Inhibition of GFP-tagged rat LTC-14 cells activation in BALB/c nude mouse xenografted along with luciferase-tagged DSL-6A/C1-Luc cells assessed as reduction in alpha-smooth muscle actin expression in tumor at 500 ug/kg, ip administered once every 3 days for 12 days coadministered with gemcitabine at 100 mg/kg by DAPI staining based laser confocal scanning microscopy. It counts as functional, organism-based. The following applies: dose 500.0 µg/kg, time 12.0 day. The essentials: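 Tumours were taken from orthotopic co-inoculated nude mice given gemcitabine 100 mg/kg plus compound (500 μg/kg) or calcipotriol (60 μg/kg) ip for 12 days. Sections were fixed in 4% PFA, permeabilised with 0.5% Triton X-100 and blocked in 5% BSA. They were incubated with anti-α-SMA overnight at 4 °C, then an Alexa Fluor 594 secondary for 1 h at 37 °C, DAPI-counterstained and imaged by confocal microscopy.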

Data set [9] concerns the target T1, Vitamin D3 receptor (Homo sapiens, UniProt P11473).
T1 sequence (P11473 whole entry): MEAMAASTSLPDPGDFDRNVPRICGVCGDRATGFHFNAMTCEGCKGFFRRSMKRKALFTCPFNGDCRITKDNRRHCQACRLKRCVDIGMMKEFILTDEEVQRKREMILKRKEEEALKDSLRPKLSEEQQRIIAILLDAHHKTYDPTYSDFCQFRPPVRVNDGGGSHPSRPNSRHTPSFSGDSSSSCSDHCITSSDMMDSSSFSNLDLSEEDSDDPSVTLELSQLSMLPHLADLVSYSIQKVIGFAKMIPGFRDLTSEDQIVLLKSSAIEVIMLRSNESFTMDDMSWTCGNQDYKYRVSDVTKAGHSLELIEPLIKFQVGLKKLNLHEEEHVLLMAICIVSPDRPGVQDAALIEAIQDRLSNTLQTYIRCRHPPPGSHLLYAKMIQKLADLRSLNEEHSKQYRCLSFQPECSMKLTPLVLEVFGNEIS
Put plainly: Binding affinity to VDR (unknown origin) by fluorescence polarization assay. The essentials:
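Competitive VDR binding was measured by PolarScreen fluorescence polarization, in triplicate.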
(In general: In fluorescence polarisation assays a small probe gives low polarisation when free and higher when bound to something large.)

Data set [10] deals with DSL-6A/C1. Put plainly: Potentiation of gemcitabine-induced antitumor activity against luciferase-tagged rat DSL-6A/C1 cells and GFP-tagged LTC-14 cells co-inoculated in orthotropic xenograft BALB/c nude mouse model of pancreatic cancer assessed as inhibition of collagen deposition at 500 ug/kg, ip administered once every 3 days for 12 days coadministered with gemcitabine at 100 mg/kg and measured after 3 days post last dose by Masson staining based assay. The data set is classed as functional, organism-based. The settings on record: dose 500.0 µg/kg, time 12.0 day. The essentials: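 In the same orthotopic co-inoculation model, mice received gemcitabine 100 mg/kg ip every 3 days plus compound 500 μg/kg ip for 12 days. Animals were sacrificed 3 days after the last dose. Pancreatic tumour sections were stained with H&E for tissue structure and with Masson's trichrome for collagen deposition, imaged at ×100.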

The test system of data set [11] is DSL-6A/C1. Put plainly: Antiproliferative activity against rat DSL-6A/C1 cells assessed as reduction in cell viability at 0.5 uM treated with conditioned media of LTC-14 cells for 24 hrs by MTT assay. The data set is classed as functional, cell-based. The gist of the method: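 Rat pancreatic cancer DSL-6A/C1 cells were cultured in supernatant from LTC-14 PSCs (PSC-CM) with compound added at 0.5 μM for 24 h. Viability was then read by MTT: 4 h incubation with MTT (5 mg/mL stock), absorbance at 570 nm. Run in triplicate, compared with PSC-CM alone.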
(In general: Tetrazolium assays rely on reduction of a dye to a coloured formazan, in cell work by metabolically active cells.)

The test system of data set [12] is LTC-14. Put plainly: Inhibition of rat LTC-14 cells interaction with DSL-6A/C1 cells in conditioned media assessed as inhibition of PDGF-A protein expression at 0.5 uM measured after 24 hrs by Western blot analysis. The data set is classed as functional, cell-based. The gist of the method: as §1
(A western blot detects proteins with antibodies after separation by electrophoresis.)

Activity calls are given as the source filed them. Unless noted, no cut-off for these calls is given here.

Regarding `CCn1cc(C(CC)(CC)c2ccc(OCC(C)O)c(C)c2)cc1C(=O)NCCN1CCN(C)CC1` (configuration not stated), the Activity entry in data set [1] was “Non-Toxic”. Moreover, the inhibition result in data set [2], in data set [3], in [4], in data set [5], in data set [6] and in data set [7] was “Active” each time. For the same compound, the inhibition result in data set [8] and in [12] was “Active” throughout. Besides, in data set [9], the IC50 came to 0.0572 µM. Also, the outcome in data set [10] was Active. Moreover, the result in data set [11] was inactive.

For orientation: IC50 means the concentration needed to halve the response being measured. A higher IC50 goes with lower potency.
